Measurements from ChEMBL document CHEMBL5724801, “EUbOPEN Chemogenomics Library - Multiplex” (2024).
Where “and” joins values, the source holds several entries; their conditions need not be identical. Equal entries are not always repeated.

System: U2OS
Assay: Multiplex assay against U2OS
Type: toxicity, cell-based
Conditions: human
Procedure, shortened: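 Compound was added to live cells that had been stained at seeding with Hoechst33342, BioTracker Green Microtubule Cytoskeleton Dye, MitoTracker Red and Annexin V Alexa Fluor 680, and imaging followed on a CQ1 microscope at 37°C and 5% CO2. CellPathfinder machine-learning gating divided cells into Hoechst high-intensity objects or normal cells, normal cells into healthy, pyknosed or fragmented nuclei, and pyknosed cells into mitotic or apoptotic. Tubulin, mitochondrial-mass and membrane-permeability phenotypes are per cents of healthy-nucleus cells.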

[1] = 12 h, 1 µM, compound concentration 1 uM
[2] = 12 h, 10 µM, compound concentration 10 uM
[3] = 24 h, 1 µM, compound concentration 1 uM
[4] = 24 h, 10 µM, compound concentration 10 uM
[5] = 48 h, 1 µM, compound concentration 1 uM
[6] = 48 h, 10 µM, compound concentration 10 uM

How did the “Population Apoptotic (%)” value [1] turn out when `Cl.O=S(=O)(c1cccc2c(I)cccc12)N1CCCNCC1` was run?
Its value is 56.67% and 27.27%.

What about the “Population Fragmented Nuclei (%)” value [1] of the same compound?
The value was 2.94% and 4.55%.

What about the “Population Healthy Nuclei (%)” value [1] of the same compound?
Its value is 89.04% and 87.12%.

What about the “Population Hoechst High Intensity Objects (%)” value [1] of the same compound?
Its value is 0%.

And the “Population Membrane Permeable-Phenotype (%)” value [1]?
The value was 1.5% and 1.74%.

And the “Population Mitochondria Different-Phenotype (%)” value [1]?
Its value is 0.3% and 6.09%.

And the “Population Mitotic Cells (%)” value [1]?
Its value is 43.33% and 72.73%.

And the “Population Normal (%)” value [1]?
Its value is 100%.

What about the “Population Pyknosed Nuclei (%)” value [1] of the same compound?
The value was 8.02% and 8.33%.

What about the “Population Tubulin-Different-Phenotype (%)” value [1] of the same compound?
The value was 1.2% and 0%.

What about the “Total Cell Count” value [1] of the same compound?
Its value is 374 and 132.

What about the “Population Apoptotic (%)” value [2] of the same compound?
Its value is 35.59% and 25%.

And the “Population Fragmented Nuclei (%)” value [2]?
Its value is 1.04% and 0.7%.

And the “Population Healthy Nuclei (%)” value [2]?
Its value is 86.75% and 74.13%.

And the “Population Hoechst High Intensity Objects (%)” value [2]?
The value was 0%.

What about the “Population Membrane Permeable-Phenotype (%)” value [2] of the same compound?
Its value is 1.67% and 4.72%.

And the “Population Mitotic Cells (%)” value [2]?
Its value is 64.41% and 75%.

What about the “Population Normal (%)” value [2] of the same compound?
Its value is 100%.

What about the “Population Pyknosed Nuclei (%)” value [2] of the same compound?
Its value is 12.22% and 25.17%.

And the “Population Tubulin-Different-Phenotype (%)” value [2]?
Its value is 5.73% and 1.89%.

What about the “Population Apoptotic (%)” value [3] of the same compound?
The value was 47.27% and 30.77%.

What about the “Population Fragmented Nuclei (%)” value [3] of the same compound?
Its value is 1.85% and 3.49%.

What about the “Population Healthy Nuclei (%)” value [3] of the same compound?
Its value is 86.83% and 88.95%.

What about the “Population Hoechst High Intensity Objects (%)” value [3] of the same compound?
The value was 0% and 0.58%.

What about the “Population Membrane Permeable-Phenotype (%)” value [3] of the same compound?
The value was 1.42% and 0.65%.

What about the “Population Mitochondria Different-Phenotype (%)” value [3] of the same compound?
The value was 0% and 4.58%.

And the “Population Mitotic Cells (%)” value [3]?
Its value is 52.73% and 69.23%.

What about the “Population Normal (%)” value [3] of the same compound?
The value was 100% and 99.42%.

And the “Population Pyknosed Nuclei (%)” value [3]?
Its value is 11.32% and 7.56%.

What about the “Population Tubulin-Different-Phenotype (%)” value [3] of the same compound?
The value was 0.47% and 1.96%.

What about the “Total Cell Count” value [3] of the same compound?
The value was 486 and 173.

What about the “Population Apoptotic (%)” value [4] of the same compound?
The value was 46.38% and 25%.

What about the “Population Fragmented Nuclei (%)” value [4] of the same compound?
The value was 1.31% and 1.69%.

And the “Population Healthy Nuclei (%)” value [4]?
Its value is 87.4% and 73.6%.

And the “Population Hoechst High Intensity Objects (%)” value [4]?
Its value is 0%.

And the “Population Membrane Permeable-Phenotype (%)” value [4]?
The value was 0.94% and 3.82%.

And the “Population Mitotic Cells (%)” value [4]?
Its value is 53.62% and 75%.

What about the “Population Normal (%)” value [4] of the same compound?
The value was 100%.

What about the “Population Pyknosed Nuclei (%)” value [4] of the same compound?
Its value is 11.29% and 24.72%.

What about the “Population Tubulin-Different-Phenotype (%)” value [4] of the same compound?
The value was 1.87% and 3.05%.

And the “Population Apoptotic (%)” value [5]?
Its value is 40% and 50%.

And the “Population Fragmented Nuclei (%)” value [5]?
Its value is 1.92% and 2.4%.

And the “Population Healthy Nuclei (%)” value [5]?
Its value is 89.6% and 90.07%.

What about the “Population Hoechst High Intensity Objects (%)” value [5] of the same compound?
Its value is 0%.

What about the “Population Membrane Permeable-Phenotype (%)” value [5] of the same compound?
Its value is 0.88% and 3.42%.

And the “Population Mitochondria Different-Phenotype (%)” value [5]?
Its value is 0% and 2.66%.

What about the “Population Mitotic Cells (%)” value [5] of the same compound?
Its value is 60% and 50%.

What about the “Population Normal (%)” value [5] of the same compound?
Its value is 100%.

What about the “Population Pyknosed Nuclei (%)” value [5] of the same compound?
Its value is 8.47% and 7.53%.

What about the “Population Tubulin-Different-Phenotype (%)” value [5] of the same compound?
The value was 0.88% and 2.28%.

And the “Population Apoptotic (%)” value [6]?
The value was 44.03% and 45.31%.

What about the “Population Fragmented Nuclei (%)” value [6] of the same compound?
The value was 1.9% and 3.72%.

What about the “Population Healthy Nuclei (%)” value [6] of the same compound?
Its value is 82.95% and 72.49%.

And the “Population Hoechst High Intensity Objects (%)” value [6]?
The value was 0.1% and 0%.

And the “Population Membrane Permeable-Phenotype (%)” value [6]?
Its value is 1.26% and 4.62%.

And the “Population Mitochondria Different-Phenotype (%)” value [6]?
The value was 0.46% and 7.18%.

And the “Population Mitotic Cells (%)” value [6]?
The value was 55.97% and 54.69%.

And the “Population Normal (%)” value [6]?
The value was 99.9% and 100%.

What about the “Population Pyknosed Nuclei (%)” value [6] of the same compound?
The value was 15.14% and 23.79%.

And the “Population Tubulin-Different-Phenotype (%)” value [6]?
The value was 3.21% and 4.62%.
